Screens (PubChem)
INS-1E ATP HTS – protection of INS-1E cells from cytokine death, primary screen, ATP luminescence, single point; INS-1E cytokine-induced death, 48 h; normalised: neutral wells 0, positive control 100; protection from cytokine-induced ATP loss, % at 10 µM; 20,000 tested, 0.1% active;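 active = mean replicate protection from cytokine-induced ATP loss at least 50% and at least 75% of replicates each reaching 50%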
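Assay system: INS-1E rat cells / Quantity: 8000 cells per well / Medium: RPMI without phenol red, 5% FBS / Probe or stimulus: three-cytokine cocktail (IFN-γ, TNF-α, IL-1β) / Dosing: one compound concentration, pin transfer / Timing: 48 h co-treatment, 10 min post-lysis read / Technique: CellTiter-Glo luminescence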
T cruzi HTS – inhibitors of intracellular Trypanosoma cruzi, primary screen, cell-based, plate reader, single point, set 2 | intracellular Trypanosoma cruzi in host cells | activity score (inhibition), % at 5.01 µM | AID 651903, 2012 | 22,000 tested, 4.9% active; in the data active = activity score above about 55%;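 note: parasites and compound incubated about four days before reading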
A1 apoptosis 2 – A1 inhibitors via caspase activation, primary screen, cell-based, luminescence, HTS, two replicates | MEF A1-2A-BIM cells, caspase-Glo luminescence, 3 h; percent of clofoctol response, DMSO zero | caspase activation, % (no concentration beside the values) | 24,000 tested, under 10 active; in the data active = caspase activation above about 5.9%
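system = A1-2A-BIM-expressing MEF cells | quantity = 2500 MEF cells/well | dosing = 50 nL compound per well, pinned | schedule = overnight cell settling, then 3 h compound exposure, 37 °C | signal = luminescence from DEVD-luciferin Caspase-Glo reagent, 1:1 in 50 mM HEPES, 1 h RT | read-out = Caspase-3/7 activation, seen as rise in luminescence signal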
A number is an active result; i = inactive; nt = no result given. This excerpt belongs to a sample that is enriched for hits.

SMILES	INS-1E ATP HTS	T cruzi HTS	A1 apoptosis 2
Cc1ccc(S(=O)(=O)Nc2ccc3c(c2)CC(=O)N([C@@H](C)CO)C[C@H](C)[C@@H](CN(C)S(=O)(=O)c2cccs2)O3)cc1	i	i	i
C[C@H]1CN([C@@H](C)CO)C(=O)c2cccc(NC(=O)c3ccc(-c4nccs4)cc3)c2O[C@@H]1CN(C)Cc1ccc(C(=O)Nc2ccccc2N)cc1	i	75.1	nt
Cc1cc(C(=O)Nc2cccc3c2O[C@H](CN(C)Cc2ccc(C(=O)Nc4ccccc4N)cc2)[C@@H](C)CN([C@@H](C)CO)C3=O)n(C)n1	i	i	nt
O=C(Nc1ccccc1)C1=C[C@H](c2ccc3c(c2)Cc2ccccc2-3)C[C@H](OCc2ccc(CO)cc2)O1	nt	nt	i
O=C(N/N=C/c1cccc(Oc2ccccc2)c1)c1ccccc1O	i	i	i
C[C@@H]1CN([C@@H](C)CO)C(=O)c2cccc(NC(=O)c3ccc(-c4nccs4)cc3)c2O[C@@H]1CN(C)Cc1ccc(C(F)(F)F)cc1	i	69.7	i
O=C(NO)c1ccc(C(=O)N/N=C/c2ccc(-c3ccccc3)c(F)c2)cc1	nt	nt	i
Cc1cc(C(=O)Nc2cccc3c2O[C@@H](CN(C)CC2CC2)[C@H](C)CN([C@H](C)CO)C3=O)n(C)n1	i	i	i
O=C(CCCCCCC(=O)Nc1ccccc1O)N/N=C/c1ccccc1Br	i	i	nt
COc1ccc(S(=O)(=O)Nc2ccc3c(c2)CC(=O)N([C@H](C)CO)C[C@@H](C)[C@H](CN(C)Cc2ccc(C(=O)Nc4ccccc4N)cc2)O3)cc1	nt	nt	i
C[C@@H]1CN([C@@H](C)CO)C(=O)Cc2cc(NC(=O)Nc3ccc4c(c3)OCO4)ccc2O[C@@H]1CN(C)Cc1ccc(Oc2ccccc2)cc1	i	65	nt
COC(=O)CCCCCCC(=O)N/N=C/c1ccc(OC)c(OC)c1	i	i	i
C[C@@H]1CN([C@H](C)CO)C(=O)c2cccc(NC(=O)c3ccc(-c4nccs4)cc3)c2O[C@@H]1CN(C)Cc1ccc(Oc2ccccc2)cc1	i	i	nt
O=C(NN=C1CCCCCCC1)c1ccccc1O	i	i	nt
O=C1O[C@H](c2ccccc2)[C@H](c2ccccc2)N2[C@H]1[C@@H](C(=O)NC[C@H](O)c1ccccc1)[C@]1(C(=O)Nc3ccccc31)[C@H]2c1ccc(OCCO)cc1	nt	nt	i
C[C@H](CO)N1C[C@H](C)[C@@H](CN(C)Cc2ccc(Oc3ccccc3)cc2)Oc2c(NC(=O)Nc3ccccc3)cccc2C1=O	i	78	i
C[C@H]1CN([C@@H](C)CO)C(=O)Cc2cc(NS(=O)(=O)c3ccc(Cl)cc3)ccc2O[C@@H]1CN(C)Cc1ccncc1	i	i	i
CC(C)NC(=O)Nc1cccc2c1O[C@@H](CN(C)Cc1ccc(Oc3ccccc3)cc1)[C@H](C)CN([C@H](C)CO)C2=O	i	57	i
C[C@H](CO)N1C[C@H](C)[C@H](CN(C)Cc2ccc(Cl)c(Cl)c2)Oc2c(NC(=O)c3nc4ccccc4s3)cccc2C1=O	i	60	i
Cc1ccc(S(=O)(=O)Nc2ccc3c(c2)C(=O)N([C@H](C)CO)C[C@@H](C)[C@@H](CN(C)Cc2ccc(Cl)c(Cl)c2)O3)cc1	i	i	nt
C[C@H](CO)N1C[C@H](C)[C@H](CN(C)CC2CCCCC2)Oc2c(NC(=O)c3ccncc3)cccc2C1=O	i	i	nt
O=C(CCCCC(=O)N/N=C/c1cc(O)ccc1O)NO	i	i	i
C[C@@H](O)[C@@H](O)[C@@H](O)C/C=N/NC(=O)c1ccccn1	i	i	nt
Cc1cc(C(=O)Nc2cccc3c2O[C@H](CN(C)CC2CC2)[C@H](C)CN([C@@H](C)CO)C3=O)n(C)n1	i	60.7	i
C[C@@H]1CN([C@H](C)CO)C(=O)Cc2cc(NS(=O)(=O)c3ccc(Cl)cc3)ccc2O[C@H]1CN(C)Cc1ccc(Cl)c(Cl)c1	i	65	nt
SMILES	INS-1E ATP HTS	T cruzi HTS	A1 apoptosis 2
C=CCNC(=O)[C@@H]1[C@H]2C(=O)O[C@H](c3ccccc3)[C@H](c3ccccc3)N2[C@H](c2ccccc2OCCO)[C@@]12C(=O)Nc1ccc(C#CC3(O)CCCCCC3)cc12	nt	nt	i
C[C@@H]1CN([C@H](C)CO)C(=O)c2cc(NS(=O)(=O)c3ccc(F)cc3)ccc2O[C@@H](C)CCCCO[C@H]1CN(C)Cc1ccc(C(F)(F)F)cc1	nt	nt	i
C[C@@H]1CN([C@H](C)CO)C(=O)Cc2cc(NC(=O)Cc3ccccc3)ccc2O[C@@H]1CN(C)Cc1ccc(Cl)c(Cl)c1	i	76	i
C[C@H]1CN([C@@H](C)CO)C(=O)c2cccc(NC(=O)c3nc4ccccc4s3)c2O[C@H]1CN(C)Cc1ccccc1	i	i	nt
C[C@@H]1CN([C@@H](C)CO)C(=O)c2cccc(NS(=O)(=O)c3cn(C)cn3)c2O[C@H]1CN(C)CC1CCCCC1	i	61.7	nt
COC(=O)CCCCCCC(=O)N/N=C/c1ccc(OCCCN(C)C)cc1	i	81	nt
C[C@@H]1CN([C@@H](C)CO)C(=O)c2cccc(NC(=O)Nc3ccc(C(F)(F)F)cc3)c2O[C@@H]1CN(C)Cc1ccc(-c2ccccc2)cc1	i	65	nt
C[C@@H]1CN([C@H](C)CO)C(=O)c2cccc(NC(=O)c3ccc(-c4nccs4)cc3)c2O[C@@H]1CN(C)Cc1ccc(C(F)(F)F)cc1	i	i	i
CO[C@H]1O[C@H](CO)[C@@H](OC(=O)Nc2ccccc2)[C@H](OC(=O)Nc2ccccc2)[C@@H]1OC(=O)Nc1ccccc1	nt	nt	i
O=C(N/N=C/c1cc2ccccc2n1S(=O)(=O)c1ccccc1)c1ccccn1	i	i	i
O=C(N/N=C/c1cccnc1Cl)c1ccccn1	i	i	i
C[C@H](CO)N1C[C@H](C)[C@@H](CN(C)Cc2ccc(Cl)c(Cl)c2)Oc2ccc(NS(=O)(=O)c3ccc(Cl)cc3)cc2CC1=O	nt	nt	i
COc1ccc(C#Cc2ccc3c(c2)[C@]2(C(=O)N3)[C@H](C(N)=O)[C@H]3C(=O)O[C@H](c4ccccc4)[C@H](c4ccccc4)N3[C@@H]2c2ccccc2OCCO)cc1	nt	nt	i
COc1ccc(NC(=O)Nc2cccc3c2O[C@@H](CN(C)Cc2ccc(C(F)(F)F)cc2)[C@H](C)CN([C@H](C)CO)C3=O)cc1	i	i	nt
C[C@@H]1CN([C@@H](C)CO)C(=O)c2cc(NS(=O)(=O)c3cccs3)ccc2O[C@H]1CN(C)S(=O)(=O)c1ccc(F)cc1	i	62	i
CC(C)NC(=O)Nc1cccc2c1O[C@H](CN(C)Cc1ccc(Oc3ccccc3)cc1)[C@H](C)CN([C@@H](C)CO)C2=O	i	i	i
C[C@@H]1CCCCO[C@H](CN(C)Cc2ccc(C(F)(F)F)cc2)[C@@H](C)CN([C@H](C)CO)C(=O)c2cc(NS(=O)(=O)c3ccc(F)cc3)ccc2O1	i	56	i
C[C@H]1CN([C@@H](C)CO)C(=O)c2cccc(NS(C)(=O)=O)c2O[C@H]1CN(C)Cc1ccccc1	i	i	i
COc1ccc(CN(C)C[C@@H]2Oc3ccc(NC(=O)Nc4ccc(C(F)(F)F)cc4)cc3CC(=O)N([C@H](C)CO)C[C@@H]2C)cc1	i	nt	i
O=C(CCCCC(=O)N/N=C/c1ccc(O)cc1)NO	i	i	nt
O=C(N/N=C/[C@H](O)[C@H](O)[C@@H](O)[C@@H](O)CO)c1ccccc1O	i	i	i
Cc1ccc(S(=O)(=O)N(C)C[C@H]2Oc3ccc(NS(=O)(=O)c4cccs4)cc3CC(=O)N([C@H](C)CO)C[C@H]2C)cc1	i	72	i
COc1ccc(CN(C)C[C@H]2Oc3ccc(NC(=O)Nc4ccc(C(F)(F)F)cc4)cc3CC(=O)N([C@H](C)CO)C[C@H]2C)cc1	i	74.3	i
C[C@@H]1CN([C@H](C)CO)C(=O)c2cccc(NC(=O)C3CC3)c2O[C@@H]1CN(C)Cc1ccc(C(F)(F)F)cc1	i	i	nt
O=C(O)CCCCCCC(=O)N/N=C/c1cc(F)ccc1O	i	i	i
Cc1cc(C(=O)Nc2cccc3c2O[C@H](CN(C)Cc2ccc(C(=O)Nc4ccccc4N)cc2)[C@H](C)CN([C@H](C)CO)C3=O)n(C)n1	i	63	i
CC(C)=CCC[C@H](C)C/C=N/NC(=O)CCCCCCC(=O)O	i	i	i
